CHOP inh = CHOP inhibition in unfolded protein response; CHO-K1 CHOP-promoter luciferase, tunicamycin-induced, 15-18 h; inhibition, % at 10 µM; hit rate 3.8% among 220,000; AID 2732;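 active = compounds that reduced the stress-induced luciferase reporter signal by more than about 70% of percent inhibition, limit read from the data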;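 note: 0% = tunicamycin plus vehicle and 100% = wells without tunicamycin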
UPR CHOP act = apoptotic UPR (CHOP) activation | CHO-CHOP luciferase reporter, luminescence; percent of tunicamycin response over DMSO baseline | activation, % at 10 µM | hit rate 0.34% among 330,000 | AID 449763;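 active = at 10 µM dose, activation of 40% or more, normalized to positive control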;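 note: 100% = tunicamycin at 10 µg/mL and 0% = DMSO alone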
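System: CHO-CHOP luciferase reporter cell line | Buffer or medium: F12 medium containing 10% fetal bovine serum | Doses: One dose, 10 µM in 0.5% DMSO | Times: 6 h compound exposure at 37 °C after overnight seeding | Signal: Luciferase luminescence | Read-out: % activation vs tunicamycin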
XBP1 UPR activ = adaptive UPR (XBP1) activation; CHO-XBP1 luciferase reporter, IRE1-XBP1 UPR activation, luminescence; percent of tunicamycin response, DMSO as zero; activation, % at 20 µM; hit rate 0.33% among 330,000;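 active = versus positive control, 20 µM dose yields 30% or more activation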;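 note: 100% = tunicamycin at 10 µg/mL and 0% = DMSO only wells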
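Material: IRE1-XBP1 luciferase reporter CHO line / Quantity: one thousand reporter cells per well / Buffer or medium: F12 with 10% serum / Compound: 20 µM single concentration, DMSO 1% / Times: 6 h treatment, 37 °C / Detection: Steady-Glo luciferase glow luminescence, 10 min after reagent addition / Benchmarks: tunicamycin high, DMSO low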
A1 inh = inhibitors of the anti-apoptotic protein A1, read as caspase activation. MEF A1-2A-BIM cells, Caspase-Glo 3/7 luminescence, 3 h; percent of clofoctol response, vehicle zero. caspase activation, % (concentration not given with the values). hit rate 0.066% among 330,000. AID 2462;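 active = over half of replicate activation scores above 10%, or exactly half above 10 with the replicate mean above 10; inconclusive = replicate mean below 10 yet half the replicates above 10; inactive = over half of replicates below 10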
CHOP inh conf = confirmation of CHOP induction inhibitors | shares compounds with CHOP inh | CHO-CHOP promoter luciferase reporter, tunicamycin-induced, luminescence | inhibition, % at 10 µM | hit rate 45% among 2,100;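 active = mean of three repeat readings of reporter signal inhibition above a set limit, cut at about 70% in these data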;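 note: 0% = tunicamycin plus vehicle and 100% = wells lacking tunicamycin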
The depositor's hits bear a star; ? = inconclusive; · = not tested or not shown. This excerpt belongs to a sample that is enriched for hits.

SMILES | CHOP inh | UPR CHOP act | XBP1 UPR activ | A1 inh | CHOP inh conf
Cc1ccc(C(=O)ONc2ccc(N=NC(=O)c3ccccc3O)cc2)cc1 | 103.2* | -1.0 | -0.9 | -5.5 | 21.9
CCN1/C(=C/c2ccc3cc(C)ccc3[n+]2C)Sc2ccc3sccc3c21 | 109.3* | · | · | · | 102.4*
O=C(Nc1ccc(Br)c(C(F)(F)F)c1)c1ccc(C(F)(F)F)cc1 | 101.8* | 15.0 | 8.1 | -0.3 | 98.1*
O=c1[nH]c(=O)n(C2CCCCCC2)c(O)c1C=NCc1ccc(F)cc1 | 106.8* | -0.4 | 1.0 | -0.8 | 41.2
CC(=O)Nc1ccc(/C=C/c2nc(-c3ccccc3O)n[nH]2)cc1 | · | 7.8 | 5.3 | -2.4 | ·
O=C(CC(=O)c1ccccc1O)c1ccc(F)cc1 | 101.1* | 16.8 | 2.2 | -2.4 | 62.3
C/C(=C/CCC(C)C1CCC2(C)C3CCC4C(C)(C)C(=O)CCC4(C)C3=CCC12C)C(=O)O (stereo not given) | 45.1 | · | · | · | ·
CC1CCCN(C(=S)SCC(=O)c2cc(Br)cc(Br)c2O)C1 (stereo not given) | 10.0 | 0.4 | 3.2 | -0.3 | ·
O=C(Nc1ccc(Cl)cc1)Nc1nc(-c2ccccc2O)cs1 | 103.9* | 3.2 | 13.2 | -1.1 | 50.7
Cc1ccc(C(=O)/C=C\C(=O)c2ccc(C)cc2)cc1 | 102.3* | · | · | 3.1 | -54.6
CCOC(=O)Cn1c(=NC(=O)c2nc3ccccc3s2)sc2cc(S(N)(=O)=O)ccc21 | 103.2* | -0.4 | 7.4 | 0.2 | 18.4
Cc1ccc(NC2=C/C(=N\S(=O)(=O)c3cccs3)c3ccccc3C2=O)c(C)c1 | · | -4.0 | -2.9 | 2.3 | 118.8*
CC1CC(C)CN(C(=O)Cn2nnc(-c3ccc(Br)cc3)n2)C1 (stereo not given) | · | 0.4 | -5.8 | 0.0 | ·
Cc1cc(C)nc(/N=c2/ssnc2Cl)c1 | 96.2* | 14.3 | -4.5 | 0.3 | 19.1
Cc1ccc(N(CC(=O)NC2CCCC2)C(=O)CNC(=O)c2cccs2)cc1F | · | 1.2 | -0.3 | -0.3 | ·
Cc1cc(=O)oc2cc(OCC(=O)NC3CC(C)(C)NC(C)(C)C3)c(Cl)cc12 | · | 4.3 | -1.6 | -0.4 | ·
Cc1cc(C(=O)CSc2nc(N)cc(=O)[nH]2)c(C)n1CC1CCCO1 (stereo not given) | · | 1.9 | -2.2 | 0.7 | ·
CC1=CC(C)(C)N(C(=O)c2ccc(F)cc2)c2cc3c(cc21)OCO3 | 98.0* | -3.9 | 8.8 | 1.1 | 71.1*
COc1ccc(NC(=O)CCc2nnc3ccc(N4CCN(c5cccc(OC)c5)CC4)nn23)cc1 | · | 1.1 | -4.6 | -0.6 | ·
CCN(C[C@H]1N[C@@](C)(C(=O)OC)[C@H]2C(=O)N(C)C(=O)[C@@H]12)C(=O)COC | · | 0.2 | -3.2 | · | ·
CN(C(=O)CCl)C1CCCc2ccccc21 (stereo not given) | 105.9* | · | · | · | 80.2*
O=C(N/N=C/c1ccc(O)c2ncccc12)c1cccc(Br)c1 | 105.3* | 1.5 | 0.9 | 1.6 | 37.8
Cc1ccccc1N1C(=O)CC(Sc2nnc(-c3ccccc3)o2)C1=O (stereo not given) | 108.3* | 7.3 | -7.7 | 2.1 | 3.5
Cc1nc(Nc2ccc(F)cc2)[nH]c(=O)c1CCC(C)C | 104.5* | -0.7 | -2.4 | 0.0 | 106.9*
C[C@@H]1[C@H](O)C[C@@]23COC(=O)C2=CCC[C@@H]3[C@@]1(C)CC/C(=C/CO)CO | · | 0.8 | -3.1 | 0.0 | ·
SMILES | CHOP inh | UPR CHOP act | XBP1 UPR activ | A1 inh | CHOP inh conf
COc1ccc(NC(=O)CN2C(=O)NC(CC(C)C)C2=O)cc1S(=O)(=O)N1CCOCC1 (stereo not given) | · | 3.3 | -1.5 | -0.4 | ·
O=C(Cn1cncn1)c1ccccc1Br | · | -0.5 | 2.8 | 0.6 | ·
CN1CCN(c2ccc([N+](=O)[O-])cc2C(=O)c2ccc(Br)cc2)CC1 | 4.6 | -2.6 | 2.3 | 0.2 | ·
COc1ccc(OCC(=O)N2CCN(c3nnc(-c4ccc(C)cc4)c4ccccc34)CC2)cc1 | 23.2 | 4.7 | -4.7 | 0.7 | ·
CCCc1cc(=O)[nH]c(SCCOc2ccc(Cl)cc2)n1 | 101.1* | -0.6 | -0.5 | -0.2 | -8.4
CCn1c(SCC(=O)Nc2nc(-c3ccc(C)cc3)cs2)nnc1-c1ccccc1 | 40.5 | -0.2 | 0.2 | -0.1 | ·
CC(OC(=O)c1oc2ccccc2c1CSC1CCCCC1)C(=O)NC(N)=O (stereo not given) | 101.2* | 5.1 | 1.8 | 0.1 | 36.3
Cc1ccc(SCC(=O)OCC(=O)NCCCc2ccccc2)cc1 | · | 1.2 | 0.7 | 0.1 | ·
O=C(N/N=C/c1ccco1)c1cc(-c2ccc3ccccc3c2)n[nH]1 | 110.1* | 0.4 | -4.2 | 0.8 | 4.2
Nc1ccc(N2CCCCCC2)cc1 | · | 37.7 | 2.6 | -0.2 | 127.7*
N#Cc1c(-c2cccc(Br)c2)cc(-c2cccnc2)nc1N | 104.0* | 1.6 | 4.2 | -0.3 | 49.4
CCOC(=O)c1c(C)[nH]c(C(=O)OCC(=O)c2ccccc2)c1C | · | 3.8 | -3.5 | -5.1 | ·
Cc1n[nH]c(=S)n1/N=C/c1ccccc1OCc1ccc(Cl)cc1Cl | 101.6* | 2.2 | 16.3 | 0.5 | 3.3
CC(C)NC(=O)CN1C(=O)CSc2ccc(S(=O)(=O)N3CCCC3)cc21 | · | 1.1 | -2.4 | 0.0 | ·
CCOC(=O)C1CCN(Cc2cc(=O)oc3c(C)c(C)ccc23)CC1 | · | -0.5 | 0.9 | -0.5 | ·
CN(C)C(=O)CCc1ccc2c3c([nH]c2c1)[C@]1(CCC2CCCC2)[C@@H](C(=O)N2CCOCC2)C[C@H](CC(=O)NCCc2ccccn2)C(=O)N1CC3 | · | 0.2 | -2.4 | · | ·
Cc1ccc(Sc2ccc(NC(=O)c3ccc(S(C)(=O)=O)cc3Cl)cc2)cc1 | 97.8* | 0.5 | 1.3 | -0.7 | 65.0
Cc1c(N2C(=O)/C(=C\c3ccccc3O)SC2=S)c(=O)n(-c2ccccc2)n1C | 1.3 | -2.7 | -1.2 | -0.2 | ·
O=P(CCCCCCCCCP(=O)(c1ccccc1)c1ccccc1)(c1ccccc1)c1ccccc1 | 99.5* | 9.6 | 1.6 | 1.1 | 49.7
O=C(O)c1ccc(N/N=C/c2ccc3nccnc3c2)cc1 | 100.9* | -9.8 | -6.0 | -7.7 | 116.2*
CN(C)CCNC(=O)C1CCN(S(=O)(=O)c2ccc3ccccc3c2)CC1 | · | 0.0 | -6.2 | -0.4 | ·
Cc1cc(C)c(COCc2cc(/C=N/O)c(C)cc2C)cc1/C=N/O | 107.9* | 1.4 | -4.0 | 0.8 | 61.5
O=C(CN1CCc2ccccc21)NC(=O)NC1CCCCC1 | 31.9 | -2.1 | 1.0 | 1.2 | ·
CCc1ccc(C2=C/C(=C/c3cccnc3)C(=O)O2)cc1 | 103.2* | 0.4 | -2.8 | 0.4 | -59.2
Cc1ccc(C(=O)NC(=S)Nc2cc(C(F)(F)F)ccc2Cl)cc1 | 12.1 | 0.6 | 7.1 | -0.3 | ·
O=C(N/N=C/c1c[nH]c2ccccc12)c1cc(-c2ccc(-c3ccccc3)cc2)n[nH]1 | 109.0* | 28.9 | 3.9 | 0.1 | 39.9
CSc1ncccc1C(=O)OCC(=O)Nc1ccc(C)c(S(=O)(=O)N2CCOCC2)c1 | · | -1.1 | -2.8 | -0.5 | ·

Screens: PubChem BioAssay, several laboratories
